# Assay outcomes deposited in PubChem by several laboratories.
# B2AR ag = human beta-2 adrenergic receptor agonism by FAP; P07550; Am2.2-beta2AR cells, FAP receptor internalization, flow cytometry; AID 504454; 340,000 tested, 0.43% active; response, % (test concentration not listed);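 active = response above a set limit, near 3 SD of response in nonfluorescent compounds, cut at about 42% in these data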
# UCH37 inh = blocks the human deubiquitinase UCH37; purified proteasome/UCH37, Ub-AMC cleavage fluorescence; inhibition, % (no concentration beside the values); AID 588478; 330,000 tested, 0.33% active;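 active = mean inhibition over replicate wells above about 20%, limit read from the data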;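 note: 0% = compound-free wells with enzyme and 100% = wells lacking proteasome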
#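 Material: Human UCH37 enzyme supplied as purified proteasome complex | Schedule: 30 min preincubation with enzyme, 25 min cleavage at room temperature | Detection: AMC fluorescence 355/460 nm | Measure: % inhibition of Ub-AMC cleavage fluorescence | Controls: Wells without proteasome as full block, compound-free enzyme plus substrate as uninhibited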
# aDG glyco act = increases alpha dystroglycan glycosylation; Pro5-aDG cells, alpha-DG glycosylation AlphaScreen (IIH6); 0% Pro5, 100% B10-LARGE cell signal; 360,000 tested, 0.22% active; AID 624168; activation, % at 10 µM;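 active = activation of at least 8% versus controls, or a plate z-score of at least 8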;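 note: Pro5 are CHO cells carrying HIG-tagged alpha-DG that lacks glycosylation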
# Cardio protect = protects H9c2 cardiomyocytes from peroxide injury; H2O2 injury protection, ATPLite, 2 h; protection from H2O2 cell death, % at 20 µM; 360,000 tested, 0.63% active;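 active = compounds giving at least 50% protection of heart cells from peroxide-induced death in the single-dose screen, raw or plate-pattern-corrected value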;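 note: 0% = DMSO wells with peroxide and 100% = DMSO wells without peroxide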
# PfG6PD inh = PfG6PD (Plasmodium falciparum) enzyme inhibition | PfGluPho enzyme, NADPH resazurin-diaphorase fluorescence | inhibition, % at 20 µM | 350,000 tested, 0.78% active | AID 504690;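 active = inhibition reaching at least a set limit at 20 µM in the primary screen, cut at about 59% in these data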;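 note: 0% = DMSO wells with substrate and 100% = DMSO wells lacking glucose-6-phosphate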
# HKDC1 inh = HKDC1 (human) hexokinase inhibition; Q2TB90; recombinant HKDC1, G6PDH/diaphorase resazurin coupled fluorescence; inhibition, % at 20 µM; 340,000 tested, 0.16% active; AID 493160;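 active = inhibition above about 35% when tested at 20 µM, limit read from the data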;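 note: plate controls were DMSO wells with enzyme for no effect and DMSO wells lacking enzyme for full effect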
#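 Test system: recombinant HKDC1 (HK5) hexokinase enzyme, produced in-house; Amount: enzyme 5 µg/mL final; Buffer or medium: Tris pH 8.0 buffer with MgCl2, Tween-20, BSA, BME; Reagent: glucose and ATP substrates; Doses: 20 µM test compound, 1% DMSO; Incubation: 90 min reaction incubation at room temperature, dark; Detection: resorufin fluorescence at 613 nm.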
# An asterisk follows results filed as active; i = inactive; x = no result shown. A selection: hits, their analogues and other compounds. The true share with any hit is near 2.1%.
SMILES,B2AR ag,UCH37 inh,aDG glyco act,Cardio protect,PfG6PD inh,HKDC1 inh
Cc1nc2c(=O)[nH]c3ccccc3c2o1,-6,5,0,14,-13,0
CC(C)c1ccc(C=Nn2nnnc2Nc2ccccc2)cc1,x,0,x,x,x,x
CCCCN1C(=O)C(NC(C)=O)c2cc(Br)ccc21 (stereo not given),1,2,0,8,0,-3
Cc1ccc(-c2cc(C(=O)NN=Cc3ccco3)n[nH]2)s1,x,5,x,x,x,x
CCOC(=O)C1=C(COC(=O)c2cccc(Br)c2)NC(=O)NC1C (stereo not given),-7,2,0,-1,-3,-8
COc1ccc(N2CC(C(=O)NCc3n[nH]c(=O)c4ccccc34)CC2=O)cc1 (stereo not given),-2,2,0,65*,6,-4
CC1=C(CC[C@@H](C)CO)OC2CC3C4CCC5CC(O)CCC5(C)C4CC(=O)C3(C)C12 (stereo not given in full),21,1,0,50*,4,-2
O=Cc1nccc2ccccc12,61*,x,0,22,6,-1
CCCCNC(=O)CNC(=S)N(Cc1ccccc1)Cc1cccnc1,52*,5,0,0,3,-14
COc1ccc(C(=O)NCC(=O)NN=Cc2cccnc2)cc1OC,x,1,x,x,x,x
S=c1[nH]ncn1N=Cc1cccs1,x,4,x,x,x,x
CNc1nc(NN=Cc2cc3c(cc2[N+](=O)[O-])OCO3)nc(Nc2ccccc2)n1,x,7,x,x,x,x
Nc1ccc(-n2nc3ccccc3n2)cc1,3,-246,0,-4,1,-4
CCN(c1ccc(NC(=O)COC(=O)c2ccc([N+](=O)[O-])o2)cc1)C(C)C,-8,-1,0,61*,18,1
COc1ccc2c(c1)C(C)=CC(C)(C)N2S(=O)(=O)c1ccc(C)cc1,15,23*,-1,-22,1,4
NC(=O)COc1ccc(C=NNC(=O)c2ccc(-c3ccccc3)cc2)cc1,x,-173,x,x,x,x
COc1cccc2cc(C(=O)Nc3cc(C)cc(C)c3)c(=NNS(=O)(=O)c3ccccc3)oc12,x,2,x,x,x,x
O=[N+]([O-])c1cc(Br)c(Nc2ccccc2)c([N+](=O)[O-])c1,47*,5,0,-3,-1,24
C/C(C=NNC(=O)Cn1cncn1)=C/c1ccc(C(C)C)cc1,x,23*,x,x,x,x
CCN(CC)c1ccc(NC2=C(Cl)C(=O)c3ccccc3C2=O)cc1,74*,5,-1,-30,40,-22
CCOC(=O)C1=C(O)/C(=C/c2ccc(-c3ccccc3C(=O)O)o2)SC1=Nc1ccc(OC)cc1,6,24*,0,20,-6,12
COc1ccc(C(=O)COC(=O)Cc2n[nH]c(=O)c3ccccc23)c(OC)c1,0,-12,0,62*,-11,0
C[C@H]1CN(C2CCCCC2)C(=O)[C@@H]1CC(=O)NCc1ccccc1,0,0,0,5,2,-5
COc1ccccc1-c1cc(C(=O)N/N=C/C=C/c2ccccc2[N+](=O)[O-])c2ccccc2n1,-2,x,0,54*,-11,-3
COc1ccc(/C(O)=C2/C(=O)C(=O)N(CCCN3CCOCC3)C2c2ccc(C(C)C)cc2)cc1 (stereo not given),-3,20*,0,-2,-27,2
SMILES,B2AR ag,UCH37 inh,aDG glyco act,Cardio protect,PfG6PD inh,HKDC1 inh
COc1ccc(C2=CC3=C(Br)C(=O)C(C)(OC(=O)c4ccc(Cl)nc4)C(=O)C3=CO2)cc1 (stereo not given),x,1,x,x,0,28
O=C(Nc1ccc(N2CCOCC2)c(Cl)c1)c1cccnc1Cl,-1,4,2,1,7,7
Cc1ccc(C(=O)NN=Cc2cc(C)n(-c3ccc(Br)cc3)c2C)cc1[N+](=O)[O-],x,0,x,x,x,x
O=C(Cc1cccc2ccccc12)NN=Cc1ccc(O)c([N+](=O)[O-])c1,x,4,x,x,x,x
NS(=O)(=O)c1ccc(N=C2C(=O)Nc3ccccc32)cc1,6,7,0,-1,-18,5
O=C(COC(=O)Cc1ccc(F)cc1)NC(=O)c1ccccc1,-5,6,0,20,-2,-3
COc1cccc(OC)c1C(=O)Nc1nc2ccc([N+](=O)[O-])cc2s1,-1,21*,0,-2,-22,-5
C[C@H](NC(=O)c1[nH]cnc1C(=O)Nc1ccc(CNC(=O)OC(C)(C)C)cc1)C(=O)OCc1ccccc1,48*,3,0,-4,13,-2
CCN(CC)S(=O)(=O)c1ccc(NN=Cc2cc(OC)c(OC)cc2OC)nc1,x,-135,x,x,x,x
COCCOC(=O)/C(=C/c1ccc(OC(=O)c2ccccc2)cc1)C(C)=O,43*,4,0,1,11,10
COc1ccc(OC)c(C=c2sc3nc(-c4cccs4)nn3c2=O)c1,x,0,x,x,x,x
Cc1cccc(C=NNC(=O)c2cc(-c3cccnc3)nc3c2c(C)nn3-c2ccccc2)c1,x,-264,x,x,x,x
Cn1cnc(Sc2ncnc3nc[nH]c23)c1[N+](=O)[O-],-11,x,0,1,61*,-8
Cc1ccc(N2CCN(N=Cc3sccc3C)CC2)cc1,x,2,x,x,x,x
CCN(CC(=O)Nc1ccc(OC)cc1)C(=O)CCc1nc2ccccc2c(=O)[nH]1,3,1,0,90*,5,-2
O=C1NC2(CCCCC2)C(=O)N1N=Cc1ccc(O)cc1O,x,-2,x,x,x,x
OC1CCN(c2c3c(nc4cc(-c5cccc(F)c5)nn24)CCCC3)CC1,2,-87,0,59*,11,11
Cc1nnc(N=c2ssnc2Cl)o1,0,x,2,-20,116*,-88
COc1ccc(CNC(=O)C(c2ccco2)N(Cc2cccs2)C(=O)Cc2cccs2)cc1 (stereo not given),0,-2,0,35,6,2
C/C(=N\Nc1ccc2nncn2n1)c1ccccn1,2,x,1,58*,-10,-5
COc1ccc(C)c2sc(N(CCCN(C)C)C(=O)c3ccc(S(=O)(=O)N4CCc5ccccc5C4)cc3)nc12,51*,-15,0,-21,13,-4
O=C(COc1ccc([N+](=O)[O-])cc1)Nc1nc(-c2ccccn2)cs1,18,4,1,71*,14,-2
Cc1ccsc1C=NNC(=O)CNC(=O)c1ccco1,x,2,x,x,x,x
CC(=O)Nc1ccc(C(=O)Nc2nc(-c3ccccn3)cs2)cc1,-2,4,0,70*,23,0
Cc1cc(OCc2cc(C(=O)N(C)CCCN3CCOCC3)no2)cc(C)c1Cl,6,3,0,1,18,-1
COc1ccc(C=NNC(=S)Nc2cc(C(F)(F)F)ccc2Cl)cc1,x,3,x,x,x,x
O=C1CC(c2ccc(O)c(O)c2)Oc2cc(O)cc(O)c21 (stereo not given),12,-2,0,18,-31,0
COc1cc(C(=O)Nc2cccc(-c3nnc(-c4ccco4)o3)c2)ccc1OC(C)=O,7,0,-1,79*,3,3
